From ChEMBL document CHEMBL4373703 (J Med Chem, 2019)
Values after ≈ are worked out from the molar mass of the structure shown. Active and inactive are the calls of the source. No cut-off for these calls is given here.

How the values were obtained:
[1] = target: Voltage-gated inwardly rectifying potassium channel KCNH2 (Homo sapiens, UniProt Q12809); experiment: Inhibition of human ERG expressed in HEK293 cells at -80 mV holding potential by […]; format: cell-based
[2] = Intrinsic clearance in human liver microsomes at 1 uM in presence of NADPH measured up to 30 mins by LC-MS/MS analysis; format: ADME, Microsome; settings: read-out: CLH
[3] = Apparent permeability across apical to basolateral side in human Caco2 cells at 1 uM incubated for 2 hrs by LC-MS/MS analysis; format: ADME, cell-based; settings: Caco-2
[4] = Kinetic solubility of the compound; format: physicochemical; settings: read-out: Kinetic_solubility
[5] = target: T1, Tyrosine-protein kinase BTK (Homo sapiens, UniProt Q06187); experiment: Covalent inhibition of N-terminal GST-fused human BTK (2-659(end) amino acids) expressed in baculovirus expression system using FITC-AHA-EEPLYWSFPAKKK-NH2 as substrate incubated for 90 mins by microfluidic off-Chip Mobility Shift Assay
T1 sequence (Q06187 whole entry, the tested form may be a part): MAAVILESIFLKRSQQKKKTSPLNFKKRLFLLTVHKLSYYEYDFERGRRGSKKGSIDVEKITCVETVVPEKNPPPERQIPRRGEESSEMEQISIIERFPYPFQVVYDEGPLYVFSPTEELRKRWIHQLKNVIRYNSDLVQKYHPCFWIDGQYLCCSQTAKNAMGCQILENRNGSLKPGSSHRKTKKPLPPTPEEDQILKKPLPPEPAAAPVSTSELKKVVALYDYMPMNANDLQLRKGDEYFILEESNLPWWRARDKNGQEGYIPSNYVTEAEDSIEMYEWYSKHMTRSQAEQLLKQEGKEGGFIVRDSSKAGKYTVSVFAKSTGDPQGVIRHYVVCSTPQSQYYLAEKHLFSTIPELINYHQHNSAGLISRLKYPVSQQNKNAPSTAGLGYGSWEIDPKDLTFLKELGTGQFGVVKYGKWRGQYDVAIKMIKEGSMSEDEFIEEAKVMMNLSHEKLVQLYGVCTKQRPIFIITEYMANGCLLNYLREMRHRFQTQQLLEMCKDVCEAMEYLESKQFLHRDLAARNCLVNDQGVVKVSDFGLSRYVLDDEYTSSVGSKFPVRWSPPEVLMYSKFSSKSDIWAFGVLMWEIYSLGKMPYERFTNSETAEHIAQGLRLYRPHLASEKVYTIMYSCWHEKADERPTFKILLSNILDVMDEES

[6] = target: Epidermal growth factor receptor (Homo sapiens, UniProt P00533); experiment: Inhibition of N-terminal GST-tagged human EGFR (696 to end aminoacids) expressed in baculovirus infected Sf21 cells
Sequence of Epidermal growth factor receptor (P00533 whole entry): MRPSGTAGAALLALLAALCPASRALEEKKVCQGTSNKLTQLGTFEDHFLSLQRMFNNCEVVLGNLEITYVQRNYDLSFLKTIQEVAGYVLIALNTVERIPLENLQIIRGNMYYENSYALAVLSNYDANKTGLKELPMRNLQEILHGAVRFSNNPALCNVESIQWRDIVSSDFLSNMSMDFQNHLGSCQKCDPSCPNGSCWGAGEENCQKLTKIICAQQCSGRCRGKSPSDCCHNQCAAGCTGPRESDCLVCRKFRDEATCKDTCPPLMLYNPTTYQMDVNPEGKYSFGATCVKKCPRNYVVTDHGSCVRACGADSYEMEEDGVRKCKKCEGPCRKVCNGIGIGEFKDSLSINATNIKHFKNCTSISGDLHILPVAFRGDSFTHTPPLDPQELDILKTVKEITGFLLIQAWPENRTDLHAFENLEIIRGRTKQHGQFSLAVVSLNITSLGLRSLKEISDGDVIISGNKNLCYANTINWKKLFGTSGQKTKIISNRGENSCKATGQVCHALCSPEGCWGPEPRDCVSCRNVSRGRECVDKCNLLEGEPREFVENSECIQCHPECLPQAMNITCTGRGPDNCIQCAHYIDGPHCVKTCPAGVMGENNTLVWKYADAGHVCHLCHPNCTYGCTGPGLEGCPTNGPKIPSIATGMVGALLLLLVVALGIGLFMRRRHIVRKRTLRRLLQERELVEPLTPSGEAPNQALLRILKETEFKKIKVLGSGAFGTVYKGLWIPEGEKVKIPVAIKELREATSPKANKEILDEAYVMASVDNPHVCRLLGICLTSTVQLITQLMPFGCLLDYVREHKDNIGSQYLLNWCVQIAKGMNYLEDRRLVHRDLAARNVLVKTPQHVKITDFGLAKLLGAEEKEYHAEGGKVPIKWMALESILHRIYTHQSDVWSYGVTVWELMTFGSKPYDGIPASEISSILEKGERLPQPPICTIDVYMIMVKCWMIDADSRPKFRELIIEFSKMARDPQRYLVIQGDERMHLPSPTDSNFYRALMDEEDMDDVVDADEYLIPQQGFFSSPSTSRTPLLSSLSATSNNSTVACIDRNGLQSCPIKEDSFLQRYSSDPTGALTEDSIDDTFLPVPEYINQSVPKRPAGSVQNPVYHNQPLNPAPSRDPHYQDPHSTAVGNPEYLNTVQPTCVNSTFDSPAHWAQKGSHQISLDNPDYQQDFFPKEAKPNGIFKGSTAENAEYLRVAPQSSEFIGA

hERG (KCNH2) = hERG (KCNH2) (Homo sapiens, UniProt Q12809); experiment: Inhibition of human ERG expressed in HEK293 cells at 10 uM at -80 mV holding potential by […] relative to control; format: cell-based; settings: HEK293 cells expressing human ERG
Sequence of hERG (KCNH2) (Q12809 whole entry): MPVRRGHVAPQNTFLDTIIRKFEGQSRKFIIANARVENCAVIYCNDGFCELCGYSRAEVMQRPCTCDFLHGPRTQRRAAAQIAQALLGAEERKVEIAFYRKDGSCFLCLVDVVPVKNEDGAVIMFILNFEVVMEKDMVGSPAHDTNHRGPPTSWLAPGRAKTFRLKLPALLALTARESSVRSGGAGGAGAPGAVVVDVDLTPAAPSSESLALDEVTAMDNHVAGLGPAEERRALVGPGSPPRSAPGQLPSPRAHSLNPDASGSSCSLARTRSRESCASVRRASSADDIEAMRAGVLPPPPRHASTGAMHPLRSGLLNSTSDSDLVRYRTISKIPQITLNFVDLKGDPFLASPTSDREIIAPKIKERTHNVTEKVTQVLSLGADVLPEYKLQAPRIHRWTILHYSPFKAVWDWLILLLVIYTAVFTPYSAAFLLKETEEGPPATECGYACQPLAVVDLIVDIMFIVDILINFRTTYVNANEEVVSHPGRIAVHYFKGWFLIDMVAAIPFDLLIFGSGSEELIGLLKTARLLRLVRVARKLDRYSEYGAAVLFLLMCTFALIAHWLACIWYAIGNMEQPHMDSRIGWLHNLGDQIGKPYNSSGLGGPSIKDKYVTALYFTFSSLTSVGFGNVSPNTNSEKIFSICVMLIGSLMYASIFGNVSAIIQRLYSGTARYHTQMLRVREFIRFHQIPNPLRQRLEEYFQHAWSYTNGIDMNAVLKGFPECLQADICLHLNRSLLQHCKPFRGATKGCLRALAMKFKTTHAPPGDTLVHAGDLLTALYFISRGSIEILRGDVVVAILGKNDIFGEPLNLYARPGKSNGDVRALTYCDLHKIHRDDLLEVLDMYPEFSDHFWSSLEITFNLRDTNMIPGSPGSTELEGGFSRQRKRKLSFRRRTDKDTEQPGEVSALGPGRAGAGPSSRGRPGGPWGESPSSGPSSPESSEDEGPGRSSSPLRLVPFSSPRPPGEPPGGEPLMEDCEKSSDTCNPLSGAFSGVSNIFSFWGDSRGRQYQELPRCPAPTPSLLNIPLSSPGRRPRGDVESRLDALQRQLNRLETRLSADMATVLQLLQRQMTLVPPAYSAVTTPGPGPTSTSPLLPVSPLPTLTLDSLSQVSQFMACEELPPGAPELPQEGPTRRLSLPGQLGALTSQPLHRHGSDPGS

[7] = Stability of the compound in plasma (unknown origin) assessed as compound remaining at 4 hrs; format: ADME, cell-free; settings: read-out: Stability
Homo sapiens = species: Homo sapiens; experiment: Selectivity ratio, ratio of IC50 for EGFR (unknown origin) to IC50 for full length human BTK ([…])
[8] = target: T1, Tyrosine-protein kinase BTK; experiment: Inhibition of BTK in human PBMC cells assessed as reduction in anti-IgM-stimulated CD69 expression on B cells preincubated for 60 mins followed by goat F(ab')2 anti-human IgM stimulation and measured after overnight incubation by flow cytometry; format: cell-based
[9] = Efflux ratio in human Caco2 cells; format: ADME, cell-based; settings: Caco-2
[10] = Cmax in C57BL/6 mouse at 1 mg/kg, po; format: ADME, organism-based; set-up: dose 1 mg/kg, route oral; settings: in vivo
Mus musculus [11] = experiment: Inhibition of B cell activation in C57BL/6 mouse at 1 mg/kg, po after 1 hr relative to control; format: functional; settings: Mus musculus, C57BL/6, po, 1 h
In short: (§1)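 Normal C57BL/6 mice received a single oral dose of 1 mg/kg and were tested in an in vivo B cell stimulation assay. Inhibition of B cell activation was read at 1 h and 24 h after dosing.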

Mus musculus [12] = experiment: Inhibition of B cell activation in C57BL/6 mouse at 1 mg/kg, po after 24 hr relative to control; format: functional; settings: Mus musculus, C57BL/6, po, 24 h; in short: as §1
Mus musculus [13] = experiment: Inhibition of B cell activation in C57BL/6 mouse at 1 mg/kg, po after 0.25 hr relative to control; format: functional; settings: Mus musculus, C57BL/6, po, 0.25 h
Rattus norvegicus [14] = experiment: Antiarthritic activity in Lewis rat model of collagen-induced arthritis assessed as reduction in ankle swelling at 0.1 mg/kg, po administered via gavage once daily starting from day 6 to day 16 and measured from day 11 to day 17 by caliper method
Rattus norvegicus [15] = experiment: Antiarthritic activity in Lewis rat model of collagen-induced arthritis assessed as reduction in ankle histopathological scores at 0.1 mg/kg, po administered via gavage once daily starting from day 6 to day 16 relative to control; set-up: scale not given: the % may be the effect or the level left
[16] = target: Tyrosine-protein kinase BTK (Homo sapiens, UniProt Q06187, C481S); experiment: Inhibition of BTK Cys481S mutant (unknown origin)
Sequence of Tyrosine-protein kinase BTK (Homo sapiens, UniProt Q06187, C481S) (Q06187 2-659 C481S limits assumed): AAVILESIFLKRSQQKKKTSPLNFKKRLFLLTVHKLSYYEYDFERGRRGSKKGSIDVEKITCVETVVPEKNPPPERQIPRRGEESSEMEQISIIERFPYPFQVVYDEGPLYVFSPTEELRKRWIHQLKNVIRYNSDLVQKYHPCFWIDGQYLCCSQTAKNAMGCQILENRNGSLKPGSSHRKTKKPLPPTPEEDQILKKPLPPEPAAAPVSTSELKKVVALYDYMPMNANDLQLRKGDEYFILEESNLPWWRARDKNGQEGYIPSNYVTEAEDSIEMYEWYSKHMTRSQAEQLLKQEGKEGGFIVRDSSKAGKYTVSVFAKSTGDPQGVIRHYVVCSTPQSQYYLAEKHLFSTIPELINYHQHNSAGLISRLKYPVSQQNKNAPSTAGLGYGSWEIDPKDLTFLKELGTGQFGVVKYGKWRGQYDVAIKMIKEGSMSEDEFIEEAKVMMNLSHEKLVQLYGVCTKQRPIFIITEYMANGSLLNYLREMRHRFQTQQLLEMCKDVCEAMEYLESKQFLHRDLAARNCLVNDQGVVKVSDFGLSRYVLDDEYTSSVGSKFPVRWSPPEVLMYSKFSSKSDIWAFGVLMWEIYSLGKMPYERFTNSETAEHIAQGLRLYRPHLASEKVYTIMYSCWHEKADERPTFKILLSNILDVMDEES

Sequence of Voltage-gated inwardly rectifying potassium channel KCNH2 (Q12809 whole entry): as the sequence (Q12809 whole entry) above

SMILES | microsomal CLint at 1 µM [2] | Papp A→B at 2 h, 1 µM [3] | solubility kinetic [4] | IC50 [5] | other results
C=CC(=O)N[C@@H]1CCC[C@H](Nc2ncnc(N)c2-c2ccc(Oc3ccccc3)cc2)C1 (relative stereo) | 27 µL/min/mg | 11.9 ×10⁻⁶ cm/s | 134 µM (≈ 57.6 µg/mL) | – | Ki [1]: 1800 nM
C=CC(=O)N1CCC(CNc2ncnc(N)c2-c2ccc(Oc3cccc(F)c3)cc2)CC1 | 199 µL/min/mg | – | – | – | –
C=CC(=O)N1CCC(CNc2ncnc(N)c2-c2ccc(Oc3ccncc3)cc2)CC1 | 688 µL/min/mg | – | – | 730 nM | –
C=CC(=O)N1CCCC(Nc2ncnc(N)c2-c2ccc(Oc3ccccc3)cc2)C1 (single isomer, unassigned) | 598 µL/min/mg | – | – | – | IC50 [6]: 550 nM; inhibition at 10 µM (hERG (KCNH2)): 43%
C=CC(=O)Nc1cccc(-c2c(N)ncnc2Nc2ccc(Oc3ccccc3)cc2)c1 | – | – | – | 8 nM | IC50 [6]: 1 nM
C=CS(=O)(=O)N1CCC(CNc2ncnc(N)c2-c2ccc(Oc3ccccc3)cc2)CC1 | – | – | – | – | remaining at 4 h [7]: 16%
C=CC(=O)N[C@@H]1CC[C@H](Nc2ncnc(N)c2-c2ccc(Oc3ccccc3)cc2)C1 (relative stereo) | 202 µL/min/mg | 23.6 ×10⁻⁶ cm/s | 158 µM (≈ 65.6 µg/mL) | – | –
C=CC(=O)Nc1cccc(Oc2ccnc(N)c2-c2ccc(Oc3ccccc3)cc2)c1 | – | – | – | 5 nM | Ratio IC50 (Homo sapiens): 25 to 30; IC50 [6]: 140 nM; inhibition at 10 µM (hERG (KCNH2)): 81%
Nc1ncnc(NCC2CCN(C(=O)C3=CCC3)CC2)c1-c1ccc(Oc2ccccc2)cc1 | – | – | – | 290 nM | IC50 [8]: 290 nM
C=CC(=O)NC12CCC(Nc3ncnc(N)c3-c3ccc(Oc4ccccc4)cc3)(C1)C2 | 36 µL/min/mg | 21.7 ×10⁻⁶ cm/s | 110 µM (≈ 47 µg/mL) | 9.9 nM | efflux ratio [9]: 1.4; Ki [1]: 1300 nM; IC50 [8]: 70 nM
C=CC(=O)Nc1cccc(Oc2ncnc(N)c2-c2ccc(Oc3ccccc3)cc2)c1 | 277 µL/min/mg | 1.6 ×10⁻⁶ cm/s | < 2.4 µM | 2.9 to 3 nM | efflux ratio [9]: 4.3; Ratio IC50 (Homo sapiens): 25 to 30; IC50 [8]: 9.9 nM; IC50 [6]: 78 nM; inhibition at 10 µM (hERG (KCNH2)): 3%
C=CC(=O)N1CCC(CNc2ncnc(N)c2-c2cc(F)c(Oc3ccccc3)cc2F)CC1 | 143 µL/min/mg | – | – | 160 nM | –
C=CC(=O)N1CCC(CNc2ncnc(N)c2-c2ccc(Oc3ccccc3)cc2C(F)(F)F)CC1 | – | – | – | > 100000 nM | –
C=CC(=O)Nc1cccc(Oc2ccncc2-c2ccc(Oc3ccccc3)cc2)c1 | – | – | – | 44 nM | –
C=CC(=O)NC1CCCN(c2ncnc(N)c2-c2ccc(Oc3ccccc3)cc2)C1 (stereo not drawn) | – | – | – | 1500 nM | –
C=CC(=O)N1CCC(O)(CNc2ncnc(N)c2-c2ccc(Oc3ccccc3)cc2)CC1 | 68 µL/min/mg | 9 ×10⁻⁶ cm/s | 169 µM (≈ 75.3 µg/mL) | – | Cmax [10]: 257 nM; inhibition in vivo at 1 mg/kg (Mus musculus [11]): 42%; inhibition in vivo at 1 mg/kg (Mus musculus [12]): 15%; inhibition at 10 µM (hERG (KCNH2)): 45%; inhibition in vivo at 1 mg/kg (Mus musculus [13]): 37%
C=CC(=O)N1CCC(Nc2ncnc(N)c2-c2ccc(Oc3ccccc3)cc2)C1 (single isomer, unassigned) | 77 µL/min/mg | 25.2 ×10⁻⁶ cm/s | 160 µM (≈ 64.2 µg/mL) | – | inhibition at 10 µM (hERG (KCNH2)): 40%
C#CC(=O)N1CCC(CNc2ncnc(N)c2-c2ccc(Oc3ccccc3)cc2)CC1 | – | – | – | 0.2 nM | remaining at 4 h [7]: 34%
C=CC(=O)N1CCC(CNc2ncnc(N)c2-c2ccc(Oc3ccc(F)cc3)cc2)CC1 | 143 µL/min/mg | – | – | 150 nM | –
C=CC(=O)N1CCC(Nc2ncnc(N)c2-c2ccc(Oc3ccccc3)cc2)CC1 | – | – | – | 1510 nM | –
C=CC(=O)Nc1cccc(Oc2ncncc2-c2ccc(Oc3ccccc3)cc2)c1 | – | – | – | – | inhibition at 10 µM (hERG (KCNH2)): 46%
C=CC(=O)N1CC2(CC(Nc3ncnc(N)c3-c3ccc(Oc4ccccc4)cc3)C2)C1 | 777 µL/min/mg | 9.3 ×10⁻⁶ cm/s | 153 µM (≈ 65.4 µg/mL) | – | Ki [1]: 780 nM
CN(Cc1cnc2nc(N)nc(N)c2n1)c1ccc(C(=O)N[C@@H](CCC(=O)O)C(=O)O)cc1 [METHOTREXATE] | – | – | – | – | Activity (Rattus norvegicus [14]): Active; Activity (Rattus norvegicus [15]): 60%
C=CC(=O)N[C@H]1CC[C@@H](Nc2ncnc(N)c2-c2ccc(Oc3ccccc3)cc2)CC1 | 41 µL/min/mg | 10 ×10⁻⁶ cm/s | 154 µM (≈ 66.1 µg/mL) | – | –
CC(=O)N1CCC(CNc2ncnc(N)c2-c2ccc(Oc3ccccc3)cc2)CC1 | – | – | – | – | IC50 [16]: 8600 to 8700 nM
C=CC(=O)Nc1cccc(Nc2ncnc(N)c2-c2ccc(Oc3ccccc3)cc2)c1 | 43 µL/min/mg | 4.2 ×10⁻⁶ cm/s | 16 µM (≈ 6.78 µg/mL) | 4 nM | efflux ratio [9]: 1.6; Ki [1]: 530 nM; IC50 [8]: 19 nM; IC50 [6]: 4 nM
C=CC(=O)N1CCC(CNc2ncnc(N)c2-c2ccc(Oc3ccc(C)cc3)cc2)CC1 | 145 µL/min/mg | – | – | 18 nM | –
C=CC(=O)N1CCC(CNc2ncnc(N)c2-c2ccc(C(=O)Nc3ccccc3)cc2)CC1 | – | – | – | 1200 nM | –
Nc1ncnc(NCC2CCN(C(=O)CCl)CC2)c1-c1ccc(Oc2ccccc2)cc1 | – | – | – | – | remaining at 4 h [7]: 49%
